For three compounds, Kd, Ki and Activity results are on record in ChEMBL document CHEMBL3286317, “Synthesis and biological evaluation of a unique heparin mimetic hexasaccharide for structure-activity relationship studies” (J Med Chem, 2014).

SMILES strings stand for the structures. The source made the active and inactive calls. No cut-off for these calls is given here.

The target of test [1] is T1, Bone morphogenetic protein 4 (Homo sapiens, UniProt P12644).
T1 sequence (P12644 whole entry): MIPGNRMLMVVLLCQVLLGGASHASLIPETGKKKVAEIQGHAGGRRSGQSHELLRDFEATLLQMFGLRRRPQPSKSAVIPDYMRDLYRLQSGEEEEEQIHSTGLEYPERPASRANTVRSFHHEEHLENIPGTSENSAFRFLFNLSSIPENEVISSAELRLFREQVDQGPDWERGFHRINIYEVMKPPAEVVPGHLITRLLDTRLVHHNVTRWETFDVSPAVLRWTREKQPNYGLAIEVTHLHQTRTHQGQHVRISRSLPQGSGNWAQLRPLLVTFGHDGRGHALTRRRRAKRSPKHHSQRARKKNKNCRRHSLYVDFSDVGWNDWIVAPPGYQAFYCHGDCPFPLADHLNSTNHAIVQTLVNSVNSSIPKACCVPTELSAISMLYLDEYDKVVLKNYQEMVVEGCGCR
Kind of test: Binding affinity to human recombinant BMP4 by surface plasmon resonance assay. In a few lines: (§1)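 Biotinylated low-molecular-weight heparin was captured on a neutravidin surface. Protein at varying concentrations was mixed with a hexasaccharide dilution series and injected. Free protein was read from a quadratic slope-vs-concentration standard curve. KD = [P_free][H_total]/[P_bound], averaged over three hexasaccharide concentrations.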

For test [2], the target named is T2, P-selectin/P-selectin glycoprotein ligand 1 (Homo sapiens, UniProt P16109+Q14242).
T2 sequence (Q14242 whole entry): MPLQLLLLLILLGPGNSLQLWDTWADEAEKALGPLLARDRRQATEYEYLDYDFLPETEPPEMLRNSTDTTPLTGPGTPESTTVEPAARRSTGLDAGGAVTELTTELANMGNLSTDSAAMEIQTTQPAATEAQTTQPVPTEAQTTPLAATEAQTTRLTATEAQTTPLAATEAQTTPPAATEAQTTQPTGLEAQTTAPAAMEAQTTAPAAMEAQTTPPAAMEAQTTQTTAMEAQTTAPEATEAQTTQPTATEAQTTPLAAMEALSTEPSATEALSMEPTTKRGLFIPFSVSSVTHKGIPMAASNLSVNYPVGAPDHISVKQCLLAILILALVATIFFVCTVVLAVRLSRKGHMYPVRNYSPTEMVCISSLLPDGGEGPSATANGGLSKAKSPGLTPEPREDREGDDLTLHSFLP
T2 sequence (P16109 whole entry): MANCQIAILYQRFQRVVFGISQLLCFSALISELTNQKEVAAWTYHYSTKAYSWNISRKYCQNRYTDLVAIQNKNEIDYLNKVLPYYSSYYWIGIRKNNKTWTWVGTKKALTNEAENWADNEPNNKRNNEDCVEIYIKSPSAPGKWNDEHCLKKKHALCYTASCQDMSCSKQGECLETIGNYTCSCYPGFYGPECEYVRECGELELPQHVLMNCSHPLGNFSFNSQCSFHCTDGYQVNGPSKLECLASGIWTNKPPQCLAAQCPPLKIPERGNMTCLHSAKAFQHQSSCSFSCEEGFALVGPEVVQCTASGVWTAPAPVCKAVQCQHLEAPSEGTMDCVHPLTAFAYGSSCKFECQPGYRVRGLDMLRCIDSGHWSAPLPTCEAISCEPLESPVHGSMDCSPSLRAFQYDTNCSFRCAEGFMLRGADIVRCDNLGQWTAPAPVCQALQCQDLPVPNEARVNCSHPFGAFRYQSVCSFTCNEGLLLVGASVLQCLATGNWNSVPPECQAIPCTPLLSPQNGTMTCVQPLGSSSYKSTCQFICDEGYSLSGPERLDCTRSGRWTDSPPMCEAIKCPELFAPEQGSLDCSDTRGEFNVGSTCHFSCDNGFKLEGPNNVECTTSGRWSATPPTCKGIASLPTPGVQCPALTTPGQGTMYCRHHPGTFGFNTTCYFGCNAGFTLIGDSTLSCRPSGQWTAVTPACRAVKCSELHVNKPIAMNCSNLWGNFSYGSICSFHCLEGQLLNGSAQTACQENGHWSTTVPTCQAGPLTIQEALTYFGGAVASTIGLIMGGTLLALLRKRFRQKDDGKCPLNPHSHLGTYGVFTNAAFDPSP
Kind of test: Inhibition of PSEL/PSGL1 (unknown origin) interaction. Type of test: protein assay. In a few lines:
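Hexasaccharide dilution series mixed with 50 nM PSEL and passed over a PSGL1-Fc-coated SPR surface. Equilibrium response was measured. IC50 came from nonlinear regression of response vs concentration, and Ki from the Cheng–Prusoff equation.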

For test [3], the target named is T3, Vascular endothelial growth factor A, long form (Homo sapiens, UniProt P15692).
T3 sequence (P15692 whole entry): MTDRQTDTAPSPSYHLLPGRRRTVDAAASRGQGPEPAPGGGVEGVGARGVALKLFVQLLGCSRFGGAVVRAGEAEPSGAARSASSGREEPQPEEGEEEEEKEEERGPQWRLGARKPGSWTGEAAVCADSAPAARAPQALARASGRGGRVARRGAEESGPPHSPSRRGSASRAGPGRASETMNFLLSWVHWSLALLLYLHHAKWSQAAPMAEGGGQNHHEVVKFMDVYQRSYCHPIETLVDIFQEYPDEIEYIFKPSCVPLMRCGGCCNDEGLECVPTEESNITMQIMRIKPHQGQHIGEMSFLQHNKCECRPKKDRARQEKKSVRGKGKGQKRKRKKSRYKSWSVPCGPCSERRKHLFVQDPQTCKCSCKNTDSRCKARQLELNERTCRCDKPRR
Put plainly: Binding affinity to human recombinant VEGF165 by surface plasmon resonance assay. In outline: as §1

For test [4], the target named is T4, Fibroblast growth factor 2 (Homo sapiens, UniProt P09038). Put plainly: Binding affinity to human recombinant FGF2 by surface plasmon resonance assay. In a few lines:
as §1

The target in test [5] is T4, Fibroblast growth factor 2. Kind of test: Binding affinity to human recombinant FGF2 at 780 uM by STD-NMR analysis.
Test [6] deals with T5, C-X-C motif chemokine 2 (Homo sapiens, UniProt P19875).
T5 sequence (P19875 whole entry): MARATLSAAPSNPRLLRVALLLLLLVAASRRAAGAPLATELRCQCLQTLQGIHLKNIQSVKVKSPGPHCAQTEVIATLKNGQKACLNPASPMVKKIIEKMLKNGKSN
Kind of test: Binding affinity to human recombinant CXCL2 by surface plasmon resonance assay. In a few lines:
as §1

The target in test [7] is Sonic hedgehog protein (Homo sapiens, UniProt Q15465). Kind of test: Binding affinity to human recombinant Shh by surface plasmon resonance assay. In outline:
as §1

Test [8] concerns the target Bone morphogenetic protein 6 (Homo sapiens, UniProt P22004). Kind of test: Binding affinity to human recombinant BMP6 by surface plasmon resonance assay. In a few lines: as §1

Chain of Bone morphogenetic protein 6 (P22004 375-513 limits assumed): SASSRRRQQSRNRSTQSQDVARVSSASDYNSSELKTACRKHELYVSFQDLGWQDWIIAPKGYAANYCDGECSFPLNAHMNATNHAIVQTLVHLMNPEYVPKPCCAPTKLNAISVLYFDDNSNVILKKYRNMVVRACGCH
T4 sequence (P09038 143-288 limits assumed): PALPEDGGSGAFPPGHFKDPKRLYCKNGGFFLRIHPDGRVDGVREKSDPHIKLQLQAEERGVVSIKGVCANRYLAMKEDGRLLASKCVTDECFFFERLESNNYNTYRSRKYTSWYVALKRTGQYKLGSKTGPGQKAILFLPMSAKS
Chain of Sonic hedgehog protein (Q15465 24-197 limits assumed): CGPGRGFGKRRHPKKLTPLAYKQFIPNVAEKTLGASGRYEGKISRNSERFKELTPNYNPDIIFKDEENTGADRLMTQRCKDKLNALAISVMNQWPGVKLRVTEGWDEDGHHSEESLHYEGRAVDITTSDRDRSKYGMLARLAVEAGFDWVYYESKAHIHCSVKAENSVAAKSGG

`NCCCCCO[C@H]1O[C@H](CO)[C@@H](O[C@@H]2O[C@@H](C(=O)O)[C@@H](O[C@H]3O[C@H](CO)[C@@H](O[C@@H]4O[C@@H](C(=O)O)[C@@H](O[C@H]5O[C@H](CO)[C@@H](O[C@@H]6O[C@@H](C(=O)O)[C@@H](O)[C@H](O)[C@H]6OS(=O)(=O)O)[C@H](O)[C@H]5NS(=O)(=O)O)[C@H](O)[C@H]4OS(=O)(=O)O)[C@H](O)[C@H]3NS(=O)(=O)O)[C@H](O)[C@H]2OS(=O)(=O)O)[C@H](O)[C@H]1NS(=O)(=O)O`: the Kd is 250000 µM in test [1]; 86 µM in test [3]; 1 µM in test [4]; 250000 µM in test [6]; 122 µM in test [7]; 250000 µM in test [8]. In test [2], this compound showed a Ki of 358 µM. Moreover, the outcome in test [5] was Active.

In the case of `CCCCCO[C@H]1O[C@H](COS(=O)(=O)O)[C@@H](O[C@@H]2O[C@@H](C(=O)O)[C@@H](O[C@H]3O[C@H](COS(=O)(=O)O)[C@@H](O[C@@H]4O[C@@H](C(=O)O)[C@@H](O[C@H]5O[C@H](COS(=O)(=O)O)[C@@H](O[C@@H]6O[C@@H](C(=O)O)[C@@H](O)[C@H](O)[C@H]6OS(=O)(=O)O)[C@H](O)[C@H]5NC(C)=O)[C@H](O)[C@H]4OS(=O)(=O)O)[C@H](O)[C@H]3NS(=O)(=O)O)[C@H](O)[C@H]2O)[C@H](O)[C@H]1NC(C)=O`, the Kd in test [1] stood at 250000 µM; in test [3], 14 µM; in test [4] it was 25000 µM; in test [6], 250000 µM; in test [7], 23 µM; in test [8], 9 µM. In test [2], this compound came in with a Ki of 96 µM. In addition, the result in test [5] was Active.

In the case of `CCCCCO[C@H]1O[C@H](COS(=O)(=O)O)[C@@H](O[C@@H]2O[C@@H](C(=O)O)[C@@H](O[C@H]3O[C@H](COS(=O)(=O)O)[C@@H](O[C@@H]4O[C@@H](C(=O)O)[C@@H](O[C@H]5O[C@H](COS(=O)(=O)O)[C@@H](O[C@@H]6O[C@@H](C(=O)O)[C@@H](O)[C@H](O)[C@H]6OS(=O)(=O)O)[C@H](O)[C@H]5NC(C)=O)[C@H](O)[C@H]4OS(=O)(=O)O)[C@H](O)[C@H]3NC(C)=O)[C@H](O)[C@H]2OS(=O)(=O)O)[C@H](O)[C@H]1NC(C)=O`, the Kd in test [1] came to 250000 µM; in test [3] it was 66 µM; in test [4], 25000 µM; in test [6], 250000 µM; in test [7] it was 27 µM; in test [8], 250000 µM. Further, the Ki in test [2] worked out at 250 µM. Also, the result in test [5] was Active.
